Measured values as given in ChEMBL document CHEMBL1154441, “Chemotherapy of leishmaniasis part-VIII: synthesis and bioevaluation of novel chalcones” (2008).
Calls of active or inactive are those of the source. No cut-off for these calls is given here.

These compounds were tested on Leishmania donovani (assay: Antileishmanial activity against Leishmania donovani MHOM/IN/Dd8 promastigotes assessed as inhibition of parasitic growth at 2 ug/ml after 72 hrs by luciferase activity-based luminescence assay). Conditions: not given.
Assay type: functional
How it was run: (§1)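 Late-log luciferase-transfected L. donovani promastigotes (kept at 25 ± 1 °C in medium 199 + 10% FCS under G418) seeded at 5 × 10⁵ per well in medium 199; exposed 72 h to serial dilutions of compound in DMSO, with parallel DMSO dilutions as controls. Aliquot mixed 1:1 with Steady-Glo reagent; luminescence read as RLU and growth inhibition derived from luciferase signal.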

| SMILES | inhibition at 2 µg/mL [%] |
| --- | --- |
| CC1=CCCC(C)(C)C1CCC(=O)/C=C/c1ccc(O)cc1 (configuration not stated) | 76 |
| COc1ccc(/C=C/C(=O)CCC2C(C)=CCCC2(C)C)cc1 (configuration not stated) | 98 |
| CC1=CCCC(C)(C)C1CCC(=O)/C=C/c1ccc(Cl)cc1 (configuration not stated) | 100 |
| CC1=CCCC(C)(C)C1CCC(=O)/C=C/c1ccc(OCc2ccccc2)cc1 (configuration not stated) | 61 |
| COc1cc(/C=C/C(=O)CCC2C(C)=CCCC2(C)C)cc(OC)c1OC (configuration not stated) | 50 |
| COc1ccc(/C=C/C(=O)CCC2C(C)=CCCC2(C)C)cc1OC (configuration not stated) | 100 |
| CC1=CCCC(C)(C)C1CCC(=O)/C=C/c1ccccc1[N+](=O)[O-] (configuration not stated) | 34 |
| CC1=CCCC(C)(C)C1CCC(=O)/C=C/c1cccc([N+](=O)[O-])c1 (configuration not stated) | 98 |
| CC1=CCCC(C)(C)C1CCC(=O)/C=C/c1cccnc1 (configuration not stated) | 100 |
| CC1=CCCC(C)(C)C1CCC(=O)/C=C/c1ccc(CO)o1 (configuration not stated) | 65 |
| CC1=CCCC(C)(C)C1CCC(=O)/C=C/c1ccc([N+](=O)[O-])cc1 (configuration not stated) | 95 |

These compounds were tested on Leishmania donovani (assay: Antileishmanial activity against Leishmania donovani MHOM/IN/Dd8 amastigotes infected in mouse J774A.1 cells assessed as inhibition of parasitic growth at 2 ug/ml after 24 hrs by luciferase activity-based luminescence assay). Conditions: not given.
Assay type: functional
How it was run: (§2)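 Macrophages seeded 5 × 10⁴ per well in RPMI-1640 + 10% FCS, 37 °C, CO₂; after 24 h infected with stationary-phase luciferase-expressing promastigotes (2.5 × 10⁵ per well) that transform to amastigotes. Medium replaced with compound in complete medium, incubated 37 °C for 24 h or more; then PBS added, mixed 1:1 with Steady-Glo, shaken 1–2 min, luminescence read to give growth inhibition.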

| SMILES | Activity |
| --- | --- |
| CC1=CCCC(C)(C)C1CCC(=O)/C=C/c1ccc(O)cc1 (configuration not stated) | inactive |
| COc1cc(/C=C/C(=O)CCC2C(C)=CCCC2(C)C)cc(OC)c1OC (configuration not stated) | inactive |
| CC1=CCCC(C)(C)C1CCC(=O)/C=C/c1ccccc1[N+](=O)[O-] (configuration not stated) | inactive |
| CC1=CCCC(C)(C)C1CCC(=O)/C=C/c1ccc(CO)o1 (configuration not stated) | inactive |

Same assay, conditions: J774.A1, 24 h, read-out: INH

| SMILES | percent inhibition of intracellular amastigote growth at 2 µg/mL [%] |
| --- | --- |
| COc1ccc(/C=C/C(=O)CCC2C(C)=CCCC2(C)C)cc1 (configuration not stated) | 40 |
| CC1=CCCC(C)(C)C1CCC(=O)/C=C/c1ccc(Cl)cc1 (configuration not stated) | 88 |
| COc1ccc(/C=C/C(=O)CCC2C(C)=CCCC2(C)C)cc1OC (configuration not stated) | 79 |
| CC1=CCCC(C)(C)C1CCC(=O)/C=C/c1cccnc1 (configuration not stated) | 33 |
| CC1=CCCC(C)(C)C1CCC(=O)/C=C/c1ccc([N+](=O)[O-])cc1 (configuration not stated) | 74 |

These compounds were tested on Leishmania donovani (assay: Antileishmanial activity against Leishmania donovani MHOM/IN/Dd8 amastigotes infected in mouse J774A.1 cells assessed as inhibition of parasitic growth at 5 ug/ml after 24 hrs by luciferase activity-based luminescence assay). Conditions: not given.
Assay type: functional
How it was run: as §2

| SMILES | Activity |
| --- | --- |
| CC1=CCCC(C)(C)C1CCC(=O)/C=C/c1ccc(O)cc1 (configuration not stated) | inactive |
| CC1=CCCC(C)(C)C1CCC(=O)/C=C/c1ccc(OCc2ccccc2)cc1 (configuration not stated) | inactive |
| COc1cc(/C=C/C(=O)CCC2C(C)=CCCC2(C)C)cc(OC)c1OC (configuration not stated) | inactive |
| CC1=CCCC(C)(C)C1CCC(=O)/C=C/c1ccccc1[N+](=O)[O-] (configuration not stated) | inactive |
| CC1=CCCC(C)(C)C1CCC(=O)/C=C/c1ccc(CO)o1 (configuration not stated) | inactive |

Same assay, conditions: J774.A1, 24 h, read-out: INH

| SMILES | Percent inhibition of intracellular amastigote growth at 5 µg/mL [%] |
| --- | --- |
| COc1ccc(/C=C/C(=O)CCC2C(C)=CCCC2(C)C)cc1 (configuration not stated) | 81 |
| CC1=CCCC(C)(C)C1CCC(=O)/C=C/c1ccc(Cl)cc1 (configuration not stated) | 93 |
| COc1ccc(/C=C/C(=O)CCC2C(C)=CCCC2(C)C)cc1OC (configuration not stated) | 95 |
| CC1=CCCC(C)(C)C1CCC(=O)/C=C/c1cccc([N+](=O)[O-])c1 (configuration not stated) | 65 |
| CC1=CCCC(C)(C)C1CCC(=O)/C=C/c1cccnc1 (configuration not stated) | 92 |
| CC1=CCCC(C)(C)C1CCC(=O)/C=C/c1ccc([N+](=O)[O-])cc1 (configuration not stated) | 80 |

These compounds were tested on Leishmania donovani (assay: Antileishmanial activity against Leishmania donovani MHOM/IN/Dd8 promastigotes assessed as inhibition of parasitic growth at 5 ug/ml after 72 hrs by luciferase activity-based luminescence assay). Conditions: not given.
Assay type: functional
How it was run: as §1

| SMILES | inhibition at 5 µg/mL [%] |
| --- | --- |
| CC1=CCCC(C)(C)C1CCC(=O)/C=C/c1ccc(O)cc1 (configuration not stated) | 100 |
| COc1ccc(/C=C/C(=O)CCC2C(C)=CCCC2(C)C)cc1 (configuration not stated) | 98 |
| CC1=CCCC(C)(C)C1CCC(=O)/C=C/c1ccc(Cl)cc1 (configuration not stated) | 100 |
| CC1=CCCC(C)(C)C1CCC(=O)/C=C/c1ccc(OCc2ccccc2)cc1 (configuration not stated) | 100 |
| COc1cc(/C=C/C(=O)CCC2C(C)=CCCC2(C)C)cc(OC)c1OC (configuration not stated) | 90 |
| COc1ccc(/C=C/C(=O)CCC2C(C)=CCCC2(C)C)cc1OC (configuration not stated) | 100 |
| CC1=CCCC(C)(C)C1CCC(=O)/C=C/c1ccccc1[N+](=O)[O-] (configuration not stated) | 53 |
| CC1=CCCC(C)(C)C1CCC(=O)/C=C/c1cccc([N+](=O)[O-])c1 (configuration not stated) | 99 |
| CC1=CCCC(C)(C)C1CCC(=O)/C=C/c1cccnc1 (configuration not stated) | 100 |
| CC1=CCCC(C)(C)C1CCC(=O)/C=C/c1ccc(CO)o1 (configuration not stated) | 93 |
| CC1=CCCC(C)(C)C1CCC(=O)/C=C/c1ccc([N+](=O)[O-])cc1 (configuration not stated) | 99 |
